For data set [1] the following is noted: human serum; cited from earlier work.
The next data set has as its system blood–brain barrier. To be noted: cited from earlier work; for Direction and saturability of BBB transport: mouse brain, brain-to-blood and blood-to-brain.
For data set [2], the system named is blood–brain barrier of WT and Ghsr null mice. The data set is described as follows: Multiple-time regression analysis of blood-to-brain influx. Format: in vivo, mouse. As to conditions: for Vi, initial volume of distribution in brain (vascular binding): WT mice, whole brain, y-intercept of B/S ratio vs exposure time, mean ± SEM. Summed up:
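Male and female mice (3–6 months) were anaesthetised with 0.15 mL 40% urethane i.p. They received 1 × 10^6 cpm (~20 ng) 125I-labelled peptide plus 5 × 10^5 cpm 99mTc-albumin via jugular vein, in 0.2 mL 1% BSA/lactated Ringer's. Carotid blood was taken at 1–10 min, and serum and brain were gamma-counted. Brain/serum ratios (μL/g) were plotted against exposure time (Patlak): the slope gave Ki and the intercept gave Vi.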

Data set [3] has as its system brain endothelial cell (capillary vs parenchyma). Kind of data set: Capillary depletion: complete transfer across the brain endothelial cell. Format: in vivo, mouse. As to conditions: 10 min after IV injection, n = 3. In outline:
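Urethane-anaesthetised male and female mice (3–6 months) received a 0.2 mL IV injection of 1 × 10^6 cpm 125I-labelled test peptide plus 5 × 10^5 cpm 99mTc-albumin in 1% BSA/lactated Ringer's. Brain was homogenised and spun at 5400 g for 15 min at 4 °C. The capillary pellet was separated from the parenchymal supernatant, and the parenchyma was vascular-corrected using 99mTc-albumin. Ratios were (cpm/g tissue)/(cpm/μL serum).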

In the case of acyl ghrelin [AG], in data set [1], the Half-life is recorded as roughly 10 min. In addition, in the data set with blood–brain barrier (same time frame (10 min)), the “Degradation of AG into DAG” value is listed as “not degraded into DAG”.

For human DAG [hDAG], the “Transport rate relative to the other three ghrelin forms” value in data set [2] (BBB transport rate in mice, hDAG vs mDAG, hAG, mAG) is on record as “approximately three times faster”. Besides, the “Vi, initial volume of distribution in brain (vascular binding)” value (shortened to “Vi, initial volume of distribution”) in data set [2] was 1.775 ± 0.81 µL/g. Further, the Capillary/serum ratio in data set [3] was found to be 1.0 ± 0.30 µL/g.

Turning to mouse DAG [mDAG], the “Vi, initial volume of distribution” value in data set [2] stood at 2.265 ± 0.75 µL/g. Further, the “Direction and saturability of BBB transport” value (shortened to “Direction and saturability”) in the data set with blood–brain barrier is “unidirectionally and in an unsaturable manner”.

As for mouse AG [mAG], the “Vi, initial volume of distribution” value in data set [2] came to 2.847 ± 0.57 µL/g. Moreover, the “Direction and saturability” value in the data set with blood–brain barrier was “bidirectional and saturable manner”.

As for human AG [hAG], the “Vi, initial volume of distribution” value in data set [2] turned out to be 1.192 ± 0.57 µL/g. The “Direction and saturability” value with blood–brain barrier is “bidirectional and saturable manner”.

The record behind these values is paper PMC6308033 (Molecular Metabolism, 2018).
